Source: article PMC6120582 (Science (New York, N.Y.), 2018)
One block for each compound: values may come before it.

What was measured:
eIF2 = eIF2 (Homo sapiens, UniProt P41091); experiment: GDP unloading assay, displacement of Bodipy-GDP; format: binding; settings: 1000-fold excess of unlabelled GDP; exchange catalysed by eIF2B
eIF2B(αβγδε)2 [1] = biological target: eIF2B(αβγδε)2 (Homo sapiens, UniProt P49770+Q9UI10, Q9UI10:L179A); experiment: GEF assay, unloading of Bodipy-GDP from eIF2; format: biochemical; settings: assembled eIF2B(βγδε) and eIF2B(α2); activator
Sequence of eIF2B(αβγδε)2 (Homo sapiens, UniProt P49770+Q9UI10, Q9UI10:L179A) (P49770 whole entry): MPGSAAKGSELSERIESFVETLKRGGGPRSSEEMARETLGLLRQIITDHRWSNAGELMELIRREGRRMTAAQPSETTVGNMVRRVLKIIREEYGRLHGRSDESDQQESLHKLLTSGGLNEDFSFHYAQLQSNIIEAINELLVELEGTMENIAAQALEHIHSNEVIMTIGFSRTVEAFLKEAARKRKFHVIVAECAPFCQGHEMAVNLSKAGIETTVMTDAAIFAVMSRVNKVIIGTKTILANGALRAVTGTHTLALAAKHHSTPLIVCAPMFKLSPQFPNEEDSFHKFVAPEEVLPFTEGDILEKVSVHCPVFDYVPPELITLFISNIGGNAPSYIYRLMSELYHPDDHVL
Sequence of eIF2B(αβγδε)2 (Homo sapiens, UniProt P49770+Q9UI10, Q9UI10:L179A) (Q9UI10 whole entry L179A): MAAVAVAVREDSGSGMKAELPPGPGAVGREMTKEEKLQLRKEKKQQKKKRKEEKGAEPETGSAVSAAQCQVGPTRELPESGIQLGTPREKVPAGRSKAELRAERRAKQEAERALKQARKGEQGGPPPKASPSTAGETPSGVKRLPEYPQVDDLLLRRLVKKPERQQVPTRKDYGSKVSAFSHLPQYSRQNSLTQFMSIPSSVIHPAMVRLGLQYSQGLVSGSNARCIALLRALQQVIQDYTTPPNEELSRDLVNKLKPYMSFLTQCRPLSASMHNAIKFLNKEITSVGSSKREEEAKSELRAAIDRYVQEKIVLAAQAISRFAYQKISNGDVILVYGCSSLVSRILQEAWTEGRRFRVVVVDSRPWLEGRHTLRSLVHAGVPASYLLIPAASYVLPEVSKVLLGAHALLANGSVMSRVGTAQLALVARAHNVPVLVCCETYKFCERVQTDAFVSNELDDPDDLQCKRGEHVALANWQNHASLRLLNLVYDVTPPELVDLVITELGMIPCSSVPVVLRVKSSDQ
Sequence of eIF2B(αβγδε)2 (Homo sapiens, UniProt P49770+Q9UI10, Q9UI10:L179A) (Q14232 whole entry partner): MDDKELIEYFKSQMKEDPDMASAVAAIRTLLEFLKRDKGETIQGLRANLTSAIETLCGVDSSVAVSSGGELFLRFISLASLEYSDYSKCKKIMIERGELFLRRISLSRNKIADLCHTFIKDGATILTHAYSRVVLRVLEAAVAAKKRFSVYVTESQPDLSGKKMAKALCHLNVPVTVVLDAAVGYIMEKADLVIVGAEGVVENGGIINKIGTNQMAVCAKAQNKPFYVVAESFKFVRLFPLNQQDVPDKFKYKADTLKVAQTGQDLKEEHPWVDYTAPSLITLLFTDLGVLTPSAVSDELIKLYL
Sequence of eIF2B(αβγδε)2 (Homo sapiens, UniProt P49770+Q9UI10, Q9UI10:L179A) (Q9NR50 whole entry partner): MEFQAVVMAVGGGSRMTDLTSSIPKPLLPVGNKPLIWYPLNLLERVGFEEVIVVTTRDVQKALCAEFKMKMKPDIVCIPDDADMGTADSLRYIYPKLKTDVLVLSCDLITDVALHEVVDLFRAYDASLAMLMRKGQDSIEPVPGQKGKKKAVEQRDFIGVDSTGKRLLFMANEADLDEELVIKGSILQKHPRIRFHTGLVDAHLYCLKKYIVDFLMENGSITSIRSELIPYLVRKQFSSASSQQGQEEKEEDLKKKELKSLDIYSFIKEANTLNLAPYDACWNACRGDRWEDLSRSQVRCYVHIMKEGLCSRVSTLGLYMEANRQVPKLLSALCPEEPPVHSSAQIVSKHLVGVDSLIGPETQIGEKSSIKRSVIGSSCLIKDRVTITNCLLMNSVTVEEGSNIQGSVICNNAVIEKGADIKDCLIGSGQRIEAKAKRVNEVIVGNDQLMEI
Sequence of eIF2B(αβγδε)2 (Homo sapiens, UniProt P49770+Q9UI10, Q9UI10:L179A) (Q13144 2-721 partner): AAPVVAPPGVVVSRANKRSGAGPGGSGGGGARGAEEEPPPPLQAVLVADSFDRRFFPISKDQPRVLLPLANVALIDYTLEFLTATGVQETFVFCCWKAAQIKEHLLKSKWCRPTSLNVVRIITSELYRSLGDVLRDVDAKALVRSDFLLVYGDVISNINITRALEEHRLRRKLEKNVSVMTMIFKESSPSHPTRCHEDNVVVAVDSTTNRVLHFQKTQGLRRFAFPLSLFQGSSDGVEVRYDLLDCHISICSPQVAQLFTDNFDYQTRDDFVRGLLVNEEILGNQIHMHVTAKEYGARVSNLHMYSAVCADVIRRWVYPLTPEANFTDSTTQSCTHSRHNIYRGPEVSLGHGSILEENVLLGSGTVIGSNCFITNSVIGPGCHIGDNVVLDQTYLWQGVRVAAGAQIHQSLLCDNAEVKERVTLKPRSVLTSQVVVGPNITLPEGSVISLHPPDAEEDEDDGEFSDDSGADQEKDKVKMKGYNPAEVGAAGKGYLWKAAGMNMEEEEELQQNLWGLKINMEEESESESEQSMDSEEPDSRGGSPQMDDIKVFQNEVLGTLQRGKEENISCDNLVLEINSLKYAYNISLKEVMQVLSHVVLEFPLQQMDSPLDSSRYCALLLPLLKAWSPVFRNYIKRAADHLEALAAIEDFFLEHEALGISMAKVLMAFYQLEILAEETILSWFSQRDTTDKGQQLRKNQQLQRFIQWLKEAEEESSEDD
In short: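 Human eIF2B subunits were co-expressed in E. coli from three plasmids, and the βγδε (δL179A) and α2 subcomplexes were purified separately and combined. The substrate was non-phosphorylated human eIF2 from gcn2Δ S. cerevisiae, loaded with Bodipy-GDP. A 1000-fold excess of unlabeled GDP was added as a chase, and the fluorescence decrease was followed with and without test compound. kobs came from a single-exponential fit.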

eIF2B(αβγδε)2 [2] = biological target: eIF2B(αβγδε)2 (Homo sapiens, UniProt P49770+Q9UI10, P49770:H188A); experiment: decamer stability, sucrose gradient velocity sedimentation; format: binding; settings: 500 nM ISRIB, 400 mM salt
Sequence of eIF2B(αβγδε)2 (Homo sapiens, UniProt P49770+Q9UI10, P49770:H188A) (P49770 whole entry H188A): as the sequence (P49770 whole entry) above, with H188A counted along it
Sequence of eIF2B(αβγδε)2 (Homo sapiens, UniProt P49770+Q9UI10, P49770:H188A) (Q9UI10 whole entry): as the sequence (Q9UI10 whole entry L179A) above, with A179L counted along it
Sequence of eIF2B(αβγδε)2 (Homo sapiens, UniProt P49770+Q9UI10, P49770:H188A) (Q14232 whole entry partner): as the sequence (Q14232 whole entry partner) above
Sequence of eIF2B(αβγδε)2 (Homo sapiens, UniProt P49770+Q9UI10, P49770:H188A) (Q9NR50 whole entry partner): as the sequence (Q9NR50 whole entry partner) above
Sequence of eIF2B(αβγδε)2 (Homo sapiens, UniProt P49770+Q9UI10, P49770:H188A) (Q13144 2-721 partner): as the sequence (Q13144 2-721 partner) above

Sequence of eIF2 (P41091 2-472): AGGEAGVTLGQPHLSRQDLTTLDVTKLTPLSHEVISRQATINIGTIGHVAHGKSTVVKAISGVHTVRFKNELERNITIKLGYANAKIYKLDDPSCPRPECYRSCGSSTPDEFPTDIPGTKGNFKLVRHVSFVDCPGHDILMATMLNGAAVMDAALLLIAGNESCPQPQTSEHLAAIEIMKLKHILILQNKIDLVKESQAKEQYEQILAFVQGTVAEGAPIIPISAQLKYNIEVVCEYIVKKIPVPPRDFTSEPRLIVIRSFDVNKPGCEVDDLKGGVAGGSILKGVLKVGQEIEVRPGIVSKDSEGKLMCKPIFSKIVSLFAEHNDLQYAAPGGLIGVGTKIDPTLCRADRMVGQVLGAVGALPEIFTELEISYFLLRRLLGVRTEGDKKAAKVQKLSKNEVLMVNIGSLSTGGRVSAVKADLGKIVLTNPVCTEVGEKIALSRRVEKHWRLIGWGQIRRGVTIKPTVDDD
Sequence of eIF2 (P05198 whole entry partner): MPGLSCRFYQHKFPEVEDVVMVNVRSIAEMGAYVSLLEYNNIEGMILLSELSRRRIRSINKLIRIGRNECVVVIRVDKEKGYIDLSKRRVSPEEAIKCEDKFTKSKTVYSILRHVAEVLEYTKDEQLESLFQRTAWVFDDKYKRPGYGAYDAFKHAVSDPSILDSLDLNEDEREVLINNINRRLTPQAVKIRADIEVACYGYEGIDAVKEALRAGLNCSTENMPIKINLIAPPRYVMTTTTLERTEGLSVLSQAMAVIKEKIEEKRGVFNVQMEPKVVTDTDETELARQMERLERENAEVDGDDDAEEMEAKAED
Sequence of eIF2 (P20042 2-333 partner): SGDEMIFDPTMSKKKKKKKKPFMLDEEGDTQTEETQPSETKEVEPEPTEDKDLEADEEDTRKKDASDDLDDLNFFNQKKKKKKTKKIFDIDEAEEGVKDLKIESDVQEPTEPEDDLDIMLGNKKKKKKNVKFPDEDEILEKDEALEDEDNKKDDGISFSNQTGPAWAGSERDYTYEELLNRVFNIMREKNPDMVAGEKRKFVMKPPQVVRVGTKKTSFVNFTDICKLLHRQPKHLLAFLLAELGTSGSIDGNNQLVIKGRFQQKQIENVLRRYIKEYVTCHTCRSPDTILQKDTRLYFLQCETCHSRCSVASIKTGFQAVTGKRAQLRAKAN

Compound: Nc1nc2c(ncn2[C@@H]2O[C@H](COP(=O)(O)OP(=O)(O)O)[C@@H](O)[C@H]2O)c(=O)[nH]1 [GDP]
- GDP unloading assay, displacement of Bodipy-GDP (eIF2): we added fluorescent Bodipy-GDP to GDP-bound eIF2

- fold activation of GEF activity (kobs) (eIF2B(αβγδε)2 [1]): ~ 3 fold
Compound: C[C@@H](Oc1ccc(Cl)cc1)C(=O)N[C@H]1CC[C@H](NC(=O)[C@@H](C)Oc2ccc(Cl)cc2)CC1 [ISRIB-A19(R,R)]

Compound: O=C(COc1ccc(Cl)cc1)N[C@H]1CC[C@H](NC(=O)COc2ccc(Cl)cc2)CC1 [ISRIB]
- decamer stabilization (inactive: none seen) (eIF2B(αβγδε)2 [2]): ISRIB did not stabilize eIF2B(βH188A) decamers
